Source: ChEMBL document CHEMBL3271955, “Design, synthesis, and correlation analysis of 7-substituted 4-hydroxyquinoline-3-carboxylic acids as inhibitors of cellular respiration” (J Med Chem, 1977)

Key:
[1] = tested on: Ehrlich; assay: Inhibition of respiration in mouse Ehrlich ascites cells after 30 mins incubation at 37 degC by whole cell model; type: functional, cell-based; details: 0.5 h, read-out: I50
Method in brief: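 Ehrlich ascites cells passaged weekly in Swiss white mice; fluid from 7-10 day tumors, saline-washed, held on ice at ~0.30 g/mL. Cells incubated in glucose-free phosphate Ringer with DMSO vehicle or DMSO plus inhibitor, 30 min at 37 °C. O2 uptake read by oxygen electrode. At least four concentrations in triplicate; I50 by least squares of % inhibition vs concentration.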

[2] = target: T1, Malate dehydrogenase, mitochondrial (Homo sapiens, UniProt P40926); assay: Inhibition of malate dehydrogenase (unknown origin) by spectrophotometry; details: read-out: I50
T1 sequence (P40926 whole entry): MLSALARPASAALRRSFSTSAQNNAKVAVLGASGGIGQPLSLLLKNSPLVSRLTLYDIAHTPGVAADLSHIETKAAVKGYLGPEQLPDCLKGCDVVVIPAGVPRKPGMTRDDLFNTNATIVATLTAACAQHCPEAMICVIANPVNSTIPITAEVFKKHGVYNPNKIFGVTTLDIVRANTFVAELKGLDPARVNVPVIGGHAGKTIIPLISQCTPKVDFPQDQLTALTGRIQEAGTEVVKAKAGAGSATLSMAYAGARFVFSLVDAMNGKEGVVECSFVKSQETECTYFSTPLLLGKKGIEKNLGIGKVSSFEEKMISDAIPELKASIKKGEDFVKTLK
Method in brief: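 Malate dehydrogenase of unstated source diluted in pH 7.4 Tris to give 0.01-0.02 OD/min at 340 nm. Cuvette holds L-malate (2 mM stock), NAD+ (0.80 mM stock) and 0.05 M Tris pH 8.4, with inhibitor in Me2SO, at 25 °C. Reaction started with enzyme; NADH formation read at 340 nm. Four inhibitor levels in triplicate; I50 from least-squares dose-response line.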

[3] = Lipophilicity, log P of the compound; type: physicochemical; details: octanol/water

| SMILES | IC50 [1] [µM] | IC50 [2] [µM] | logP [3] |
| --- | --- | --- | --- |
| O=C(O)c1cnc2cc([N+](=O)[O-])ccc2c1O | 580 | 1890 |  |
| CS(=O)(=O)c1ccc2c(O)c(C(=O)O)cnc2c1 | 1790 | 660 |  |
| CC(=O)c1ccc2c(O)c(C(=O)O)cnc2c1 | 790 | 910 |  |
| O=C(O)c1cnc2ccccc2c1O | 1060 |  | 0.23 |
| O=C(O)c1ccc2c(O)c(C(=O)O)cnc2c1 | 5770 | 1070 |  |
| NS(=O)(=O)c1ccc2c(O)c(C(=O)O)cnc2c1 | 3400 | 950 |  |
| NC(=O)c1ccc2c(O)c(C(=O)O)cnc2c1 | 5820 | 740 |  |
| O=C(O)c1cnc2cc(S(=O)(=O)O)ccc2c1O | 1300 | 2140 |  |

More lines, now with the values ahead:

| IC50 [1] [µM] | IC50 [2] [µM] | logP [3] | SMILES |
| --- | --- | --- | --- |
| 38 | 32 |  | O=C(O)c1cnc2cc(OCc3ccccc3)ccc2c1O |
| 500 | 10600 |  | O=C(O)c1cnc2cc(F)ccc2c1O |
| 520 |  |  | COc1ccc2c(O)c(C(=O)O)cnc2c1 |
| 910 | 490 |  | O=C(O)c1cnc2cc(O)ccc2c1O |
| 470 | 480 |  | CN(C)c1ccc2c(O)c(C(=O)O)cnc2c1 |
| 15 | 5 |  | O=C(O)c1cnc2cc(OCc3ccc(Cl)c(Cl)c3)ccc2c1O |
| 140 | 3620 |  | O=C(O)c1cnc2cc(Cl)ccc2c1O |
